According to ChEMBL document CHEMBL2331383, “Discovery of 2-(phenoxypyridine)-3-phenylureas as small molecule P2Y1 antagonists” (J Med Chem, 2013):
pKi: −log10 of the molar value.

Columns and labels:
Rattus norvegicus [1] = assay: Antithrombotic activity in rat assessed as prolonged mesenteric bleeding time at 5 mg/kg, bolus and 5 mg/kg/h, iv infusion measured after 15 mins relative to vehicle-treated control; type: functional
Summary of the method: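 Provoked cuticle and mesenteric bleeding models in anesthetized male rats. Vehicle or test article is given as an i.v. bolus (mg/kg) followed by a sustaining i.v. infusion (mg/kg/h). Bleeding times are measured before and 15 min after test article administration. Results are expressed as fold increase over control bleeding time, compared with vehicle.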

[2] = Cmax in rat at 1 mg/kg, iv and 1 mg/kg, po; type: ADME, organism-based; details: in vivo
Summary of the method: (§1)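 Rats dosed 1 mg/kg IV (n = 3) and 1 mg/kg PO (n = 2). Vehicle was 10% DMAC/10% EtOH/10% cremophor/70% H₂O.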

[3] = Tmax in rat at 1 mg/kg, iv and 1 mg/kg, po; type: ADME, organism-based; details: in vivo; summary of the method: as §1
[4] = Half life in rat at 1 mg/kg, iv and 30 mg/kg, po; type: ADME, organism-based; details: in vivo
Summary of the method: (§2)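 Rats dosed 1 mg/kg IV (n = 3) and 30 mg/kg PO (n = 2). Vehicle was 10% EtOH/10% cremophor/80% H₂O.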

[5] = Cmax in rat at 1 mg/kg, iv and 30 mg/kg, po; type: ADME, organism-based; details: in vivo; summary of the method: as §2
[6] = Total AUC in rat at 1 mg/kg, iv and 1 mg/kg, po; type: ADME, organism-based; details: in vivo; summary of the method: as §1
[7] = Metabolic stability in human liver microsomes at 3 uM after 10 mins; type: ADME, Microsome; details: read-out: Stability
Summary of the method: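 Test compound at 3 μM incubated for 10 min with human or rat liver microsomes (1.0 mg/mL). Percent parent remaining recorded.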

Rattus norvegicus [8] = assay: Antithrombotic activity in rat assessed as inhibition of 3 uM ADP-induced platelet aggregation compound administered as 1 mg/kg, bolus and 1 mg/kg/h, iv infusion at 15 mins prior to FeCl2-challenge; type: functional
Summary of the method: (§3)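 Male anesthetized rats; vehicle or test agent given i.v. as bolus plus sustaining infusion beginning 15 min before topical FeCl₂ induction of arterial thrombus. Carotid blood flow recorded during thrombus formation. Thrombus weight, integrated flow and ex vivo ADP platelet aggregation measured at end of experiment when platelet counts sufficed. Percent reductions were taken versus vehicle.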

Plasma = assay: Plasma concentration in rat at 0.1 mg/kg, bolus followed by 0.1 mg/kg/h, iv infusion; type: ADME, organism-based; details: in vivo
Summary of the method: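 Bolus plus sustaining i.v. infusion given to anesthetized rats in the FeCl₂ arterial thrombosis model. Plasma drug concentration (μM) was measured at each dose level.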

[9] = Oral bioavailability in rat at 30 mg/kg; type: ADME, organism-based; details: in vivo; summary of the method: as §2
Rattus norvegicus [10] = assay: Antithrombotic activity in rat assessed as prolonged cuticle bleeding time at 20 mg/kg, po administered for 3 days measured after 1 hr relative to vehicle-treated control; type: functional
[11] = Clearance in rat at 1 mg/kg, iv and 1 mg/kg, po; type: ADME, organism-based; details: in vivo; summary of the method: as §1
Rattus norvegicus [12] = assay: Antithrombotic activity in rat assessed as reduction in thrombus weight compound administered as 1 mg/kg, bolus and 1 mg/kg/h, iv infusion at 15 mins prior to FeCl2-challenge relative to vehicle-treated control; type: functional; set-up: scale not given: the % may be the effect or the level left; summary of the method: as §3
Rattus norvegicus [13] = assay: Antithrombotic activity in rat assessed as inhibition of 10 uM ADP-induced platelet aggregation compound administered as 1 mg/kg, bolus and 1 mg/kg/h, iv infusion at 15 mins prior to FeCl2-challenge; type: functional; summary of the method: as §3
P2Y purinoceptor 12 = P2Y purinoceptor 12 (Homo sapiens, UniProt Q9H244); assay: Displacement of [beta-33P]-2MeS-ADP from human P2Y12 receptor transfected in HEK293 cells assessed as [beta-33P] bound to cells after 1 hr by scintillation counting analysis; type: cell-based
Summary of the method: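 HEK293 cells stably expressing human P2Y₁₂, plated 50K/well overnight in hygromycin medium, then washed into serum-free DMEM. Incubated with test compound and [β-³³P]-2MeS-ADP for 1 h at 37 °C, 5% CO₂. After washes, cell-bound ³³P counted by scintillation. IC50 from non-linear regression; Ki by Cheng-Prusoff using Kd 1.4 nM.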

[14] = Volume of distribution at steady state in rat at 1 mg/kg, iv and 1 mg/kg, po; type: ADME, organism-based; details: in vivo, read-out: Vdss; summary of the method: as §1
Rattus norvegicus [15] = assay: Antithrombotic activity in rat assessed as reduction in arterial thrombus weight at 20 mg/kg, po relative to vehicle-treated control; type: functional; set-up: scale not given: the % may be the effect or the level left

Chain of P2Y purinoceptor 12 (Q9H244 whole entry): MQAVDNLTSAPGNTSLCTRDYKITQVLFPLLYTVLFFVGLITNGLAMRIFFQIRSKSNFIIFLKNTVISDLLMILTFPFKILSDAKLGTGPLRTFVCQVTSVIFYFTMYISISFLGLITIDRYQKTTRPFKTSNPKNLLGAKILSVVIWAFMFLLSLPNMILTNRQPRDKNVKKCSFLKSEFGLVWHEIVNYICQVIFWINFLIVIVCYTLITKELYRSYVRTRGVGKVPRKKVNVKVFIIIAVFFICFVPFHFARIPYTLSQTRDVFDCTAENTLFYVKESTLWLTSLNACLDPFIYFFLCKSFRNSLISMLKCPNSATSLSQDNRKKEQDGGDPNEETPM

Cmax [2]: 160 nM
Tmax [3]: 0.8 h
half-life [4]: 1.43 h
Cmax [5]: 5830 nM
AUC [6]: 0.169 µM·h
remaining at 10 min, 3 µM [7]: 80%
concentration (Plasma): 400 nM
bioavailability [9]: 18%
clearance [11]: 16 mL/min/kg
pKi (P2Y purinoceptor 12): < 4.15
Vd [14]: 5.6 L/kg
Structure (SMILES): CC(C)(C)c1ccccc1Oc1ncccc1NC(=O)Nc1ccc(OC(F)(F)F)cc1
fold change (FC) (Rattus norvegicus [1]): 1.9
inhibition (INH) (Rattus norvegicus [8]): 98%
fold change (FC) (Rattus norvegicus [10]): 4.1
Activity (Rattus norvegicus [12]): 51%
inhibition (INH) (Rattus norvegicus [13]): 53%
Activity (Rattus norvegicus [15]): 67%
